ChEMBL document CHEMBL4138313 (J Med Chem, 2018)

How the values were obtained:
Type in all cases: cell-based
[1] = test system: MEF; experiment: Cytotoxicity against mouse PARP1 deficient MEF cells assessed as reduction in cell viability after 4 to 7 days by cell-titer glo assay
[2] = test system: MEF; experiment: Cytotoxicity against mouse wild type MEF cells assessed as reduction in cell viability after 4 to 7 days by cell-titer glo assay
[3] = test system: MEF; experiment: Cytotoxicity against mouse PARP2 deficient MEF cells expressing PARP1 assessed as reduction in cell viability after 4 to 7 days by cell-titer glo assay
[4] = molecular target: Poly [ADP-ribose] polymerase 1 (Homo sapiens, UniProt P09874); experiment: Binding affinity to PARP1 in human OVCAR8 cells assessed as reduction in [125I]-KX1 binding by gamma counting analysis
[5] = test system: OVCAR-8; experiment: Cytotoxicity against human OVCAR8 cells assessed as cell survival at 10 uM after 4 to 7 days by cell-titer glo assay; details: ovcar-8, 10 µM
[6] = test system: MEF; experiment: Cytotoxicity against mouse wild type MEF cells assessed as reduction in cell viability at 0.016 to 100 uM after 4 to 7 days by cell-titer glo assay
Method in brief: (§1)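 Cells kept at 37 °C, 5% CO2, 15% O2 in RPMI 1640 with 10% FBS and 1% penicillin/streptomycin. Seeded at 1,000 cells/well and dosed 24 h later at 100–0.016 µM. Exposure lasted 4–7 days, then viability was read by CellTiter Glo luminescence. Signal was normalized to percent survival against the mean of vehicle controls. Three repeat experiments.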

[7] = test system: MEF; experiment: Cytotoxicity against mouse PARP1 deficient MEF cells assessed as reduction in cell viability at 0.016 to 100 uM after 4 to 7 days by cell-titer glo assay; method in brief: as §1
[8] = test system: MEF; experiment: Cytotoxicity against mouse PARP2 deficient MEF cells expressing PARP1 assessed as reduction in cell viability at 0.016 to 100 uM after 4 to 7 days by cell-titer glo assay; method in brief: as §1

Chain of Poly [ADP-ribose] polymerase 1 (P09874 whole entry): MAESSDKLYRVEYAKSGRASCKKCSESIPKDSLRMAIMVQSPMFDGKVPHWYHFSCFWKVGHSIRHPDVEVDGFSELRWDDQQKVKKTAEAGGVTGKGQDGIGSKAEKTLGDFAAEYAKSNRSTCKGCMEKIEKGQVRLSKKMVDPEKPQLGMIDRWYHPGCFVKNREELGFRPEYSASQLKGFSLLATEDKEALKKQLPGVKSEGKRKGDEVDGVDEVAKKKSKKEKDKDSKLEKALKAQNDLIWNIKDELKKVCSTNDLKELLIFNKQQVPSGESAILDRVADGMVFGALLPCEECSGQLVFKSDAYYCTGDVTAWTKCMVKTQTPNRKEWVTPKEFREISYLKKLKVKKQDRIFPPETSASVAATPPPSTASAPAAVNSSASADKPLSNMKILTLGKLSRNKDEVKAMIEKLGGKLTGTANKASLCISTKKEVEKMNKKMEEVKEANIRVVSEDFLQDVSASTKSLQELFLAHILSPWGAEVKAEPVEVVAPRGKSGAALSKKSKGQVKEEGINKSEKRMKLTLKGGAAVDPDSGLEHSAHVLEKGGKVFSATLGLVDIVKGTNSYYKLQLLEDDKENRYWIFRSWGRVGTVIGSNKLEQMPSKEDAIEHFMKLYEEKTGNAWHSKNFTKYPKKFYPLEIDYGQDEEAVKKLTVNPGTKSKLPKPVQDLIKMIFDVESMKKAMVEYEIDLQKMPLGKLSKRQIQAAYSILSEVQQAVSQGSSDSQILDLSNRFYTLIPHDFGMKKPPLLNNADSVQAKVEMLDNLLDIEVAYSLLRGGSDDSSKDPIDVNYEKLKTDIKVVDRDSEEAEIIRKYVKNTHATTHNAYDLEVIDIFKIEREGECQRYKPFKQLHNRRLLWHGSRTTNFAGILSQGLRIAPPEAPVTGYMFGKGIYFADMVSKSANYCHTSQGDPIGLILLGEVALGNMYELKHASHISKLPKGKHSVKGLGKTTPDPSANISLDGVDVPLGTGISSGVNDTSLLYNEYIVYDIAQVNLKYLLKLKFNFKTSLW

Compound | EC50 [1] [µM] | EC50 [2] [µM] | EC50 [3] [µM] | IC50 [4] [nM] | Activity [5] | Activity [6] [%] | Activity [7] [%] | Activity [8] [%]
CC(C)(C)OC(=O)N1CCC2(CC1)CN(C(=O)c1cc(Cc3n[nH]c(=O)c4ccccc34)ccc1F)C2 | 49.2 | 23.4 | 41.5 | – | – | – | – | –
O=C(c1cc(Cc2n[nH]c(=O)c3ccccc23)ccc1F)N1CC2(CCCCC2)C1 | 48.3 | 25.6 | 39.9 | 65.4 | Non-Toxic | – | – | –
O=C(c1cc(Cc2n[nH]c(=O)c3ccccc23)ccc1F)N1CCC2(CCNCC2)CC1 | – | – | 59.7 | 234 | – | < 50 | < 50 | –
O=C(c1cc(Cc2n[nH]c(=O)c3ccccc23)ccc1F)N1CCC2(CNC2)C1 | – | – | – | 1240 | – | < 50 | < 50 | < 50
O=C(c1cc(Cc2n[nH]c(=O)c3ccccc23)ccc1F)N1CC2(CCC2)C1 | – | 48.3 | 49 | 33.9 | Non-Toxic | – | < 50 | –
O=C(c1cc(Cc2n[nH]c(=O)c3ccccc23)ccc1F)N1CCC12CCCCC2 | – | 32.6 | 78.8 | 284 | – | – | < 50 | –
CC(C)(C)OC(=O)N1CC2(CCN(C(=O)c3cc(Cc4n[nH]c(=O)c5ccccc45)ccc3F)C2)C1 | – | 29.2 | 31.8 | – | – | – | < 50 | –
O=C(c1cc(Cc2n[nH]c(=O)c3ccccc23)ccc1F)N1CCC2(CCCC2)C1 | – | 31.7 | 55.5 | 51.4 | – | – | – | –
O=C(c1cc(Cc2n[nH]c(=O)c3ccccc23)ccc1F)N1CCC2(CCNC2)C1 (configuration not stated) | – | – | – | 1120 | – | < 50 | < 50 | –
O=C(c1cc(Cc2n[nH]c(=O)c3ccccc23)ccc1F)N1CCC2(CCN(C(=O)C3CC3)CC2)C1 | – | 41.6 | 61 | 225 | – | – | < 50 | –
O=C(C1CC1)N1CC2(CCN2C(=O)c2cc(Cc3n[nH]c(=O)c4ccccc34)ccc2F)C1 | – | 53.2 | 46.7 | 130 | – | – | < 50 | –
O=C(c1cc(Cc2n[nH]c(=O)c3ccccc23)ccc1F)N1CCC2(C1)CN(C(=O)C1CC1)C2 | – | – | 61.8 | 2540 | – | < 50 | < 50 | –
O=C(C1CC1)N1CCC2(CC1)CCN2C(=O)c1cc(Cc2n[nH]c(=O)c3ccccc23)ccc1F | – | 47.5 | 44.4 | 431 | – | – | < 50 | –
O=C(c1cc(Cc2n[nH]c(=O)c3ccccc23)ccc1F)N1CCC12CNC2 | – | – | – | 526 | – | < 50 | < 50 | < 50
O=C(c1cc(Cc2n[nH]c(=O)c3ccccc23)ccc1F)N1CC2(COC2)C1 | – | 52.2 | 53.3 | – | – | – | < 50 | –
CC(C)(C)OC(=O)N1CCC2(CC1)CCN2C(=O)c1cc(Cc2n[nH]c(=O)c3ccccc23)ccc1F | – | 23.3 | 33.2 | 2970 | – | – | < 50 | –
O=C(c1cc(Cc2n[nH]c(=O)c3ccccc23)ccc1F)N1CCC2(CCNCC2)C1 | – | – | – | 3880 | – | < 50 | < 50 | < 50
O=C(c1cc(Cc2n[nH]c(=O)c3ccccc23)ccc1F)N1CCC2(CCCCC2)CC1 | – | 41.3 | 41.3 | 57.1 | – | – | < 50 | –
O=C(c1cc(Cc2n[nH]c(=O)c3ccccc23)ccc1F)N1CC2(CCN(C(=O)C3CC3)CC2)C1 | – | 49.3 | 57.2 | 100 | – | – | < 50 | –
CC(C)(C)OC(=O)N1CC2(CCN2C(=O)c2cc(Cc3n[nH]c(=O)c4ccccc34)ccc2F)C1 | – | 42.9 | 35.8 | 877 | – | – | < 50 | –
O=C(c1cc(Cc2n[nH]c(=O)c3ccccc23)ccc1F)N1CCC2(CCN(C(=O)C3CC3)C2)C1 (configuration not stated) | – | – | 70.9 | 2590 | – | < 50 | < 50 | –
COC1CCN(C(=O)c2cc(Cc3n[nH]c(=O)c4ccccc34)ccc2F)CC1 [AZD2461] | – | – | – | 1.7 | – | – | – | –
O=C(c1cc(Cc2n[nH]c(=O)c3ccccc23)ccc1F)N1CC2(CNC2)C1 | – | – | – | 2390 | – | < 50 | < 50 | < 50
O=C(c1cc(Cc2n[nH]c(=O)c3ccccc23)ccc1F)N1CCC12CCC2 | – | 48 | 58.3 | 36.5 | – | – | < 50 | –
O=C(c1cc(Cc2n[nH]c(=O)c3ccccc23)ccc1F)N1CCC2(CC1)CCN(C(=O)C1CC1)CC2 | 49.7 | 24.8 | 21.6 | – | Non-Toxic | – | – | –
O=C(c1cc(Cc2n[nH]c(=O)c3ccccc23)ccc1F)N1CCC2(CCCCC2)C1 | 51.6 | 42.7 | 46.8 | 141 | – | – | – | –
O=C(c1cc(Cc2n[nH]c(=O)c3ccccc23)ccc1F)N1CCC2(CCC2)C1 | – | 45.2 | 54.7 | 32.4 | – | – | < 50 | –
O=C(c1cc(Cc2n[nH]c(=O)c3ccccc23)ccc1F)N1CCC12CCNCC2 | – | – | 106 | – | – | < 50 | < 50 | –
O=C(c1cc(Cc2n[nH]c(=O)c3ccccc23)ccc1F)N1CC2(CCNCC2)C1 | – | – | 68.5 | 1420 | – | < 50 | < 50 | –
CC(C)(C)OC(=O)N1CC2(C1)CN(C(=O)c1cc(Cc3n[nH]c(=O)c4ccccc34)ccc1F)C2 | – | 31.1 | 24.7 | – | – | – | < 50 | –
